Inhibition and Activity data for one compound are collected here from ChEMBL document CHEMBL3861971, “Cinnamoyloxy-mammeisin Isolated from Geopropolis Attenuates Inflammatory Process by Inhibiting Cytokine Production: Involvement of MAPK, AP-1, and NF-κB” (J Nat Prod, 2016).

Series [1] has as its target MAP kinase p38 (Mus musculus) (UniProt P47811+O08911+Q9WUI1+Q9Z1B7). Description: Inhibition of MAPK p38 phosphorylation in peptidoglycan-stimulated mouse RAW264.7 cells at 6 uM pretreated for 30 mins followed by peptidoglycan stimulation for 15 mins by Western blot method. Type of series: cell-based. A digest of the protocol: (§1)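 RAW 264.7 cells (2×10^6/well) pretreated with 6 µM 30 min before PG 5 µg/mL. Lysed with RIPA plus protease/phosphatase inhibitors after 15 min of stimulation. Phospho-ERK1/2, SAPK/JNK and p38 detected by Western blot with chemiluminescence. n = 3 or 4.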
For orientation: A western blot detects proteins with antibodies after separation by electrophoresis.

Series [2] deals with RAW264.7. Briefly: Antiinflammatory activity in mouse RAW264.7 cells assessed as inhibition of LPS-stimulated TNFalpha production at 0.6 to 6 uM pretreated 30 mins prior to LPS challenge measured after 4 hrs by ELISA. The format is functional, cell-based. In a few lines: (§2)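 RAW 264.7 cells grown in RPMI/10% FBS, plated at 2×10^5/well overnight. Pretreated with 0.6, 2 or 6 µM 30 min before PG 5 µg/mL or LPS 10 ng/mL. Supernatant collected at 4 h for TNF-α and CXCL2/MIP-2 ELISA. Mean ± SEM, n = 3–5.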

In series [3] the test system is Mus musculus. Description: Antiinflammatory activity in specific pathogen-free C57BL/6 mouse assessed as inhibition of carrageenan-induced neutrophil migration into peritoneal cavity at 300 ug/kg, administered subcutaneously for 30 mins prior to carrageenan challenge measured after 4 hrs using Neubauer chamber by optical microscopic analysis. The format is functional. A digest of the protocol: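 Male C57BL/6 SPF mice (20–22 g) pretreated sc (vehicle 1% DMSO in PBS), 30 min before ip carrageenan 500 µg/cavity. Peritoneal neutrophils determined 4 h later. Differential count of 100 cells by optical microscopy (100×). Expressed as neutrophils per cavity.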

The species named for series [4] is Mus musculus. Description: Cytotoxicity against mouse RAW264.7 cells assessed as induction of apoptosis at 6 uM measured after 4 hrs by Annexin V-FTIC/propidium iodide staining-based flow cytometric analysis. Type of series: toxicity, cell-based. The conditions noted are these: raw264.7, 4 h. In a few lines: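 RAW 264.7 cells (2×10^6/well, overnight) exposed to 6 µM for 4 h, then washed into annexin buffer. Stained with annexin V-FITC (1:50, 4 °C, 20 min) and then PI (1:100). Analysed by flow cytometry, about 10 000 gated events. Three to four separate experiments.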
In general terms: A flow cytometer gives signals particle by particle.

The test system of series [5] is RAW264.7. Briefly: Antiinflammatory activity in mouse RAW264.7 cells assessed as inhibition of LPS-stimulated CXCL2/MIP-2 release at 0.6 to 6 uM pretreated 30 mins prior to LPS challenge measured after 4 hrs by ELISA. The format is functional, cell-based. A digest of the protocol:
as §2

Series [6] concerns Mus musculus. Description: Antiinflammatory activity in specific pathogen-free C57BL/6 mouse assessed as reduction in carrageenan-induced CXCL2/MIP-2 release in peritoneal cavity at 300 ug/kg administered subcutaneously for 30 mins prior to carrageenan challenge measured after 3 hrs by ELISA. Type of series: functional. In a few lines: (§3)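 Mice (male C57BL/6 SPF) dosed sc in 1% DMSO/PBS 30 min ahead of ip carrageenan 500 µg/cavity. Peritoneal cavity sampled at 1.5 h for TNF-α and at 3 h for CXCL2/MIP-2. Levels measured by ELISA, expressed as pg/mL or pg/mg tissue.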

The test system of series [7] is RAW264.7. Description: Antiinflammatory activity in mouse RAW264.7 cells assessed as inhibition of peptidoglycan-stimulated CXCL2/MIP-2 release at 0.6 to 6 uM pretreated 30 mins prior to peptidoglycan challenge measured after 4 hrs by ELISA. Type of series: functional, cell-based. In a few lines: as §2
Background: In an ELISA, binding on a coated surface is turned into a signal by an enzyme label.

Series [8] concerns Mus musculus. Briefly: Antiinflammatory activity in specific pathogen-free C57BL/6 mouse assessed as reduction of mBSA-induced TNF-alpha release in joint cavity at 100 ug/kg, administered post 21 days of immunization subcutaneously for 30 mins prior mBSA challenge measured after 1.5 hrs by ELISA. Type of series: functional. A digest of the protocol:
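Immunized mice (mBSA/Freund's adjuvant, boosts days 7 and 14) treated sc 30 min before day-21 ia mBSA 30 µg/joint. TNF-α in the joint measured by ELISA 1.5 h after challenge.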

Series [9] deals with RAW264.7. Description: Inhibition of JNK phosphorylation in peptidoglycan-stimulated mouse RAW264.7 cells at 6 uM pretreated for 30 mins followed by peptidoglycan stimulation for 15 mins by Western blot method. Type of series: cell-based. A digest of the protocol: as §1
Series [10] deals with Mus musculus. Briefly: Anti-inflammatory activity in specific pathogen-free C57BL/6 mouse assessed as inhibition of carrageenan-induced leukocyte rolling into mesenteric venules at 300 ug/kg administered subcutaneously for 30 mins prior to carrageenan challenge measured after 2 hrs for 10 mins by intravital microscopic analysis. Type of series: functional.
Series [11] deals with Transcription factor Jun (Mus musculus) (UniProt P05627). Briefly: Inhibition of c-jun phosphorylation in peptidoglycan-stimulated mouse RAW264.7 cells at 6 uM pretreated for 30 mins followed by peptidoglycan stimulation for 30 mins by immunofluorescence method.
The species entered for series [12] is Mus musculus. Briefly: Cytotoxicity against mouse RAW264.7 cells at 6 uM measured after 4 hrs by MTT assay. Type of series: toxicity, cell-based. The conditions noted are these: raw264.7, 4 h. In a few lines: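 RAW 264.7 cells (2×10^5/well, overnight) exposed to 6 µM for 4 h. MTT 1 mg/mL in RPMI added for 2 h. Formazan taken up in absolute ethanol and absorbance read at 540 nm.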

In series [13] the test system is Mus musculus. Briefly: Anti-inflammatory activity in specific pathogen-free C57BL/6 mouse assessed as reduction in carrageenan-induced TNF-alpha release in peritoneal cavity at 300 ug/kg administered subcutaneously for 30 mins prior to carrageenan challenge measured after 1.5 hrs by ELISA. The format is functional. A digest of the protocol:
as §3

In series [14] the test system is Mus musculus. Description: Antiinflammatory activity in specific pathogen-free C57BL/6 mouse assessed as inhibition of carrageenan-induced leukocyte adhesion in mesenteric venules at 300 ug/kg administered subcutaneously for 30 mins prior to carrageenan challenge measured after 4 hrs by intravital microscopy. The format is functional.
Series [15] deals with Mus musculus. Description: Antiinflammatory activity in specific pathogen-free C57BL/6 mouse assessed as inhibition of mBSA-induced neutrophil migration into joint cavity at 100 ug/kg, administered post 21 days of immunization subcutaneously for 30 mins prior to mBSA challenge measured after 6 hrs by cell counting method. The format is functional. A digest of the protocol: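 C57BL/6 SPF males immunized sc with mBSA 500 µg in Complete Freund's adjuvant/PBS emulsion, boosted days 7 and 14 with Incomplete Freund's adjuvant plus mBSA. Compound given sc 30 min before ia mBSA 30 µg/joint on day 21. At 6 h joint cavity washed with PBS/EDTA, then total and differential leukocyte counts.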

Series [16] concerns RAW264.7. Description: Antiinflammatory activity in mouse RAW264.7 cells assessed as inhibition of peptidoglycan-stimulated TNFalpha production at 0.6 to 6 uM pretreated 30 mins prior to peptidoglycan challenge measured after 4 hrs by ELISA. The format is functional, cell-based. In a few lines: as §2
Series [17] concerns the target Mitogen-activated protein kinase 1 and 3 (ERK2 and ERK1) (Mus musculus) (UniProt P63085+Q63844). Briefly: Inhibition of ERK1/2 phosphorylation in peptidoglycan-stimulated mouse RAW264.7 cells at 6 uM pretreated for 30 mins followed by peptidoglycan stimulation for 15 mins by Western blot method. Type of series: cell-based. In a few lines: as §1
The test system of series [18] is RAW264.7. Briefly: Inhibition of NFkappaB activation (unknown origin) expressed in mouse RAW264.7 cells at 0.6 to 6 uM pretreated for 30 mins followed by peptidoglycan challenge measured after 4 hrs by luciferase reporter gene assay. The format is cell-based. The note with it: Homo sapiens. In a few lines:
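RAW 264.7 cells stably carrying an NF-κB-driven luciferase reporter, plated at 3×10^5/well overnight. Pretreated with 0.6–6 µM 30 min before PG 5 µg/mL. Lysed in Tris-NaCl-Tween buffer at 4 h, luciferin reagent added and luminescence read. n = 3–5.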

Series [19] relates to Mus musculus. Briefly: Antiinflammatory activity in specific pathogen-free C57BL/6 mouse assessed as reduction in mBSA-induced myeloperoxidase activity in joint cavity at 100 ug/kg administered post 21 days of immunization subcutaneously for 30 mins prior to mBSA challenge measured after 6 hrs by bioluminescence assay. The format is functional. A digest of the protocol: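 mBSA-immunized C57BL/6 mice pretreated sc 30 min before ia mBSA 30 µg/joint. At 6 h, under anesthesia, mice given ip bioluminescent myeloperoxidase probe 100 mg/kg. Joints imaged on IVIS Spectrum, read out as radiance (p/sec/cm²/sr).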

Structures are written as SMILES. Calls of active or inactive are those of the source. The rule behind the calls is not given here.

Sequence of Mitogen-activated protein kinase 1 and 3 (ERK2 and ERK1) (Mus musculus) (P63085 whole entry, looked up): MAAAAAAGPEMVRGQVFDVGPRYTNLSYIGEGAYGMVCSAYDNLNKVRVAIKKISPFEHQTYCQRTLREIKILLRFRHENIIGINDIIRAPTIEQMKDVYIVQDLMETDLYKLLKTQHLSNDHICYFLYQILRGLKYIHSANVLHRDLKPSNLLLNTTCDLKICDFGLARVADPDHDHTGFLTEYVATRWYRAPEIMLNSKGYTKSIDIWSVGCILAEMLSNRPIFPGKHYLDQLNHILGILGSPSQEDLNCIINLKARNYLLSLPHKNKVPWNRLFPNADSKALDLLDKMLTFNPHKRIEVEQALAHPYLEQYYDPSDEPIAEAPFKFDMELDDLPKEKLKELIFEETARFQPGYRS
Sequence of Mitogen-activated protein kinase 1 and 3 (ERK2 and ERK1) (Mus musculus) (Q63844 whole entry, looked up): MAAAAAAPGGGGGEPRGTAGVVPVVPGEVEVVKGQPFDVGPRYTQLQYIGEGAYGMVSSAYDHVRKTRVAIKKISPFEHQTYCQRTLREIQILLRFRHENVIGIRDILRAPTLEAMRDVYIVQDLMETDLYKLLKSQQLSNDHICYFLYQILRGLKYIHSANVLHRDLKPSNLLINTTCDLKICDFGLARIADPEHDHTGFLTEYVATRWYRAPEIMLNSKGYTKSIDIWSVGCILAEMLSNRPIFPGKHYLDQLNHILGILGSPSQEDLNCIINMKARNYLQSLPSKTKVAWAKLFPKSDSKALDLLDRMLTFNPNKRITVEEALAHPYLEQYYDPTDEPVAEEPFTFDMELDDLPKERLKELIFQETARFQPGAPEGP
Sequence of Transcription factor Jun (Mus musculus) (P05627 whole entry): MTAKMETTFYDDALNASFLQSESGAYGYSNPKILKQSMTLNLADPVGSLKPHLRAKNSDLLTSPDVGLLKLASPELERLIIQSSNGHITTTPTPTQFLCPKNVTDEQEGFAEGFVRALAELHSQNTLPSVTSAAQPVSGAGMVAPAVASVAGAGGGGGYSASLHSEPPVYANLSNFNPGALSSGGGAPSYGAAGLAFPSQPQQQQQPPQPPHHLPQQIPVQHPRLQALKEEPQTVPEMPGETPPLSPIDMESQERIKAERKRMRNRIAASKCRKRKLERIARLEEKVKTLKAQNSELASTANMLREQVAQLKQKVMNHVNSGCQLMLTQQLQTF

`CC(C)=CCc1c(O)c(C(=O)CC(C)COC(=O)/C=C/c2ccccc2)c(O)c2c(-c3ccccc3)cc(=O)oc12` (centres undefined): the inhibition result (in series [1]; in the series on RAW264.7 [2]; in the series with Mus musculus [3]; in the series with RAW264.7 [5]; with RAW264.7 [7]; in the series on RAW264.7 [9]) was “Active” in each case. Besides, the inhibition result (with Mus musculus [10]; in series [11]; with Mus musculus [14]; in the series with Mus musculus [15]; with RAW264.7 [16]; in series [17]) was “Active” each time. Further, in the series with RAW264.7 [18], the inhibition result was “Active”. Moreover, the Activity result in the series listed under Mus musculus [4] and in the series filed under Mus musculus [12] was “Non-Toxic” each time. In addition, the result with Mus musculus [6], in the series with Mus musculus [8], in the series on Mus musculus [13] and in the series on Mus musculus [19] was Active.
